Bioassay records (PubChem)
Pf gamet viab: kills late stage P. falciparum gametocytes | P. falciparum stage V gametocytes, ATP luminescence, 24 h | inhibition, % at 10.9 µM | actives 0.065% (n = 150,000);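 active means inhibition above the mean plus 3 SD of compounds within the control limits, set per campaign, cut at about 38% in these data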;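 further: 0% = DMSO wells and 100% = medium only without gametocytes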
Cl transport mod: modulates chloride dependent transport by human KCC2; Q9H2X9; KCC2 cells, thallium flux FluoZin-2 fluorescence; B-score of Tl+ flux slope (higher = more flux/activation; lower = inhibition) at 10 µM; actives 2.2% (n = 190,000); AID 1456;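 active means thallium flux slope and its plate-corrected score both differing from the plate sample mean at a set confidence after two filtering rounds, in either direction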;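 further: slope of fluorescence scaled to starting intensity during 10 to 20 s after thallium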
WT yeast gro inh: growth inhibition of WT yeast, mitochondrial fusion screen | mitochondrial fusion phenotypic screen, WT strain | inhibition, % at 10 µM | actives 2.1% (n = 190,000) | AID 1362; in the data active means inhibition above about 58%; tested in S. cerevisiae
MT stabilize HCS: microtubule stabilizers in HeLa cells; HeLa tubulin immunostaining HCS, 24 h; share of cells brighter than vehicle mean+2SD; % tubulin-high responders, % at 10 µM; actives 0.83% (n = 200,000); AID 2205;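 active means plate Z-score above 3 for both tubulin-high and condensed-nucleus cell shares, with cell loss under 80%, at 10 µM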;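 further: anti alpha tubulin signal scored within the nucleus-defined area of each cell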
bCat nuc transl: alters nuclear translocation of beta-catenin in HeLa cells. immunofluorescence imaging. nuclear translocation activity, % at 5 µM. actives 0.3% (n = 190,000). AID 1665;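 active means nuclear translocation activity above 50% at 5 µM, with a well cell count of 50 or more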;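 further: per-cell ratio of nuclear to cytoplasmic median beta-catenin stain intensity; plate controls were DMSO negative control for no effect and GSK-3 inhibitor IX positive control for full effect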
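test system = HeLa cells, endogenous beta-catenin | dosing = single 5 µM dose plus 0.02–20 µM confirmation series | times = compound treatment 24 h, 37°C, 5% CO2 | technique = beta-catenin immunofluorescence imaging with DAPI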
Starred values were filed as active, the others as inactive; ! = not active in a repeat. Most compounds without a hit are left out; they make up all but 4% or so of the library.

For CCN(CC)C(=O)NC(c1ccc(C)c(F)c1)C(Cl)(Cl)Cl (stereo unspecified) the results were Pf gamet viab -9, Cl transport mod 0.18, WT yeast gro inh 10, MT stabilize HCS 3 and bCat nuc transl 0.
`CCCn1c(C)cc(C(=O)COC(=O)c2ccc[nH]c2=O)c1C` gave Cl transport mod -0.25, WT yeast gro inh 14, MT stabilize HCS 4 and bCat nuc transl -3.
For CCC(c1nnnn1C1CCCC1)N(Cc1cccs1)Cc1cc2cc(C)ccc2[nH]c1=O (stereo unspecified) the results were Pf gamet viab -31, Cl transport mod -0.89, WT yeast gro inh 28, MT stabilize HCS 36* and bCat nuc transl 91*.
Screening CCC(CO)Oc1cc(NCc2ccccn2)c2ncn(C(C)C)c2c1 (stereo unspecified) returned Pf gamet viab 24.
For CCOC(=O)C1=C(N)n2c(s/c(=C/c3ccco3)c2=O)=C(C(=O)OC)C1c1ccco1 (stereo unspecified) the results were Pf gamet viab 14, Cl transport mod 0.64, WT yeast gro inh 10, MT stabilize HCS 46* and bCat nuc transl -4.
Cc1cccn2c(=O)c(C=NCc3ccco3)c(Nc3ccc(SC(F)F)cc3)nc12 was read as Pf gamet viab -12, Cl transport mod -0.58, WT yeast gro inh 83*, MT stabilize HCS 1 and bCat nuc transl 0.
For O=C(CCSc1ccc(Cl)cc1)NC12CC3CC(CC(C3)C1)C2 the results were Pf gamet viab 9, Cl transport mod -0.57, WT yeast gro inh 83* and MT stabilize HCS 2.
O=C(Oc1ccc2ccccc2c1Br)N1CCCCCC1 was read as Pf gamet viab 5, Cl transport mod -1.1, WT yeast gro inh 71*, MT stabilize HCS 1 and bCat nuc transl 0.
Clc1cc(Br)ccc1OCCOCCN1CCOCC1 was read as WT yeast gro inh 9, MT stabilize HCS 4 and bCat nuc transl 112*.
Screening CCCCOc1cccc(-c2cc(C(=O)NNC(=S)NCC)c3ccccc3n2)c1 returned Pf gamet viab 28, Cl transport mod -0.76, WT yeast gro inh -8 and MT stabilize HCS 1.
Screening O=C1[C@H]2[C@@H](/C=C/c3ccccc3)N3C(=O)CN(Cc4ccccn4)C(=O)[C@@]3(Cc3ccccc3)[C@H]2C(=O)N1c1ccccc1 returned Pf gamet viab -24.
For CC1CCC(C(C)C)C(OC(=O)Cn2c(-c3ccc(Br)cc3)[n+](C)c3ccccc32)C1 (stereo unspecified) the results were Pf gamet viab -38, Cl transport mod -0.27, WT yeast gro inh 66*!, MT stabilize HCS 3 and bCat nuc transl -4.
For CCOC(=O)c1[nH]c(C)c(C(=O)OC(C)C(=O)Nc2ncc(Cl)cc2Cl)c1C (stereo unspecified) the results were Pf gamet viab -18, Cl transport mod -0.46, WT yeast gro inh -5, MT stabilize HCS 42* and bCat nuc transl 0.
CCN1CCN(CC(=O)Nc2ccc(Cl)c(S(=O)(=O)N(C)C)c2)CC1 was read as Pf gamet viab -7, Cl transport mod 0.51, WT yeast gro inh -40, MT stabilize HCS 1 and bCat nuc transl 0.
For Clc1cccc(-c2cc3nc4c(c(N5CCOCC5)n3n2)CCCC4)c1 the results were Cl transport mod -0.17, WT yeast gro inh 85*, MT stabilize HCS 2 and bCat nuc transl 2.
`Cc1ccc(C(C)C)c(Oc2nnnn2-c2ccccc2)c1` gave Cl transport mod -0.019, WT yeast gro inh 66*, MT stabilize HCS 32* and bCat nuc transl 2.
For Cc1ccccc1NS(=O)(=O)c1ccc(NC(=O)CSCc2ccc(Br)cc2)cc1 the results were WT yeast gro inh 66*, MT stabilize HCS 4 and bCat nuc transl -1.
COc1cccc(-c2nc(CS(=O)(=O)CC(=O)NCc3ccccc3OC)c(C)o2)c1 was read as Cl transport mod -1.4, WT yeast gro inh 14, MT stabilize HCS 2 and bCat nuc transl -10.
`CC(=O)c1cnc2nc(SCc3ccc(Cl)cc3)nn2c1C` gave Pf gamet viab -4.
Screening COc1ccc(C(=O)O/N=C(\N)Cc2ccc([N+](=O)[O-])cc2)c(OC)c1 returned Pf gamet viab -7, Cl transport mod -1.4 and bCat nuc transl 1.
`Cc1ccc(C(=O)N/C(=C\c2ccc(-c3ccc(Br)cc3)o2)C(=O)NC2CCS(=O)(=O)C2)cc1` (stereo unspecified) gave Pf gamet viab -1, Cl transport mod 0.036, WT yeast gro inh 2, MT stabilize HCS 9 and bCat nuc transl 6.
Screening S=C(Nc1ccccc1Cl)NC1CCN(Cc2ccccc2)CC1 returned Cl transport mod -2.7, WT yeast gro inh 33, MT stabilize HCS 6 and bCat nuc transl -1.
For CC(=O)c1ccc(N2CCN(C(=O)Cn3c(=S)[nH]c4ncccc4c3=O)CC2)cc1 the results were Cl transport mod 1.6, WT yeast gro inh -4, MT stabilize HCS 3 and bCat nuc transl 2.
`COCCCn1c(=S)[nH]c2c(sc3ccccc32)c1=O` gave Pf gamet viab 19, Cl transport mod 57*, WT yeast gro inh 34, MT stabilize HCS 3 and bCat nuc transl -2.
CCCc1nc2sc3c(SCC(=O)NCc4ccco4)ncnc3c2c2c1CCC2 was read as Cl transport mod 0.68, WT yeast gro inh -4, MT stabilize HCS 15* and bCat nuc transl 77*.
`S=C1CCSc2ccc(Cl)cc2N1` gave Cl transport mod 9.8*, WT yeast gro inh 6, MT stabilize HCS 2 and bCat nuc transl -4.
For CC1N(C)c2cc(NC(=O)c3cccs3)c(P(=O)(Nc3ccc([N+](=O)[O-])cc3)N3CCOCC3)cc2C1(C)C (stereo unspecified) the results were Pf gamet viab -7, Cl transport mod -0.56, WT yeast gro inh 4, MT stabilize HCS 5 and bCat nuc transl 1.
For COc1cc(OC)c(S(=O)(=O)NC(C)C)cc1C(=O)O the results were Pf gamet viab -7, Cl transport mod 0.8 and bCat nuc transl 1.
`CCC1CCCCN1Cc1ccc(N)cc1` (stereo unspecified) gave Pf gamet viab 9, Cl transport mod 0.27, WT yeast gro inh -1, MT stabilize HCS 2 and bCat nuc transl -4.
Screening CC(C)c1ccc(NC(=O)c2cc(S(=O)(=O)NCC3COc4ccccc4O3)ccc2F)cc1 (stereo unspecified) returned Pf gamet viab 13, Cl transport mod -1.3, WT yeast gro inh 62*, MT stabilize HCS 3 and bCat nuc transl 5.
Screening CC(C)n1cc(/C=C2/NC(=O)N(c3cccc(Cl)c3)C2=O)c2ccccc21 returned Cl transport mod -0.024, WT yeast gro inh 9, MT stabilize HCS 20 and bCat nuc transl 0.
For COc1ccc(NC(=O)C2CCN(C(=O)c3cccs3)CC2)c(OC)c1 the results were Cl transport mod 0.043, WT yeast gro inh -13, MT stabilize HCS 2 and bCat nuc transl 0.
